Entries after “also recorded” stand apart in the source; their conditions may differ.
How the values were obtained:
[1] = test system: Salmonella enterica ATCC 10708; experiment: MIC determination, broth dilution in 96-well plates; format: cell-based; conditions: nutrient broth, 28–37 °C, 16–48 h, OD600 read-out, max conc ~10 μg/mL
How it was run: (§1)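 Starter cultures were grown 16 h at 37 °C and 250 rpm, then diluted in medium to OD600 ~0.1. Test compound was serially diluted in DMSO, with DMSO alone as the negative control. Positive controls were kanamycin for the bacteria and amphotericin B for the yeast. Plates were shaken at 160 rpm during incubation. OD600 was normalized to vehicle wells, and the lowest inhibitory concentration was taken as the MIC.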

[2] = test system: Bacillus subtilis ATCC 6633; experiment: as above; format: cell-based; conditions: LB medium, 28–37 °C, 16–48 h, OD600 read-out, max conc ~10 μg/mL
How it was run: as §1

[3] = test system: Escherichia coli ATCC 12435; experiment: as above; format: cell-based; conditions: LB medium, 28–37 °C, 16–48 h, OD600 read-out, max conc ~10 μg/mL
How it was run: as §1

[4] = test system: Saccharomyces cerevisiae ATCC 204508; experiment: as above; format: cell-based; conditions: YAPD medium, 28–37 °C, 16–48 h, OD600 read-out, max conc ~10 μg/mL
How it was run: as §1

[5] = test system: S. aureus and B. subtilis; conditions: cited from earlier work
[6] = Stability under acidic conditions; format: physicochemical; conditions: observed during HPLC purification with TFA; UV/Vis monitoring
Gram-positive strains = experiment: Antibacterial activity, comparisons across the tested strains; format: cell-based; conditions: from MIC of Table 3
[7] = test system: two human cancer cell lines; experiment: Cytotoxicity, comparison across PC3 and A549; format: cell-based; conditions: PC3 and A549, 48 h

Substance: actinomycin Y4
- MIC, S. enterica [1]: >9.32 µg/mL
- MIC, B. subtilis [2]: >9.32 µg/mL
- MIC, E. coli [3]: >9.32 µg/mL
- MIC, S. cerevisae [4]: >9.32 µg/mL

Substance: actinomycin Y3
- MIC, S. enterica [1]: >9.33 µg/mL
- MIC, B. subtilis [2]: >9.33 µg/mL
- MIC, E. coli [3]: >9.33 µg/mL
- MIC, S. cerevisae [4]: >9.33 µg/mL

Substance: actinomycin Y5
- antibacterial activity based on zones of inhibition [5]: modest antibacterial activity

Substance: actinomycin Y6 [Compound 1]
- stability under acidic conditions [6]: not stable under acidic conditions; also recorded: unstable under acidic condition
- fold more potent than actinomycin Y3 (antibacterial) (Gram-positive strains): ≥ 9 fold
- MIC, S. enterica [1]: >9.46 µg/mL
- MIC, B. subtilis [2]: 0.59 µg/mL
- MIC, E. coli [3]: >9.46 µg/mL
- fold change in EC50 compared to actinomycin D (less potent) [7]: 278–355 fold
- MIC, S. cerevisae [4]: 9.46 µg/mL
